Square brackets hold non-standard residues; d marks the D form. Peptide text beside a SMILES is read from it. * marks the point of attachment. F2Pmp = N[C@@H](Cc1ccc(C(F)(F)P(=O)(O)O)cc1)C(=O)O; Fmoc = O=C(OCC1c2ccccc2-c2ccccc21)*; OBn = c1ccc(CO*)cc1
Experiments:
[1] = target: Secreted effector protein (Yersinia pestis, UniProt O68720); assay: Inhibition of Tyrosine phosphatase from Yersinia pestis expressed in Escherichia coli BL21 (DE3) cells
Summary of the method: (§1)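 Recombinant enzymes made in E. coli BL21(DE3) and purified as published previously. Assay run at 30 °C, pH 7.0, in 50 mM 3,3-dimethylglutarate, 1 mM EDTA, ionic strength brought to 150 mM with NaCl. Substrate pNPP fixed at each enzyme's Km. Enzyme added to start, NaOH quench, A405 read. Six to eight inhibitor concentrations used. IC50 obtained by fitting relative activity to a four-parameter slope-factor equation.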

[2] = target: T1, Tyrosine-protein phosphatase non-receptor type 1 (Homo sapiens, UniProt P18031); assay: Inhibition of human Protein-tyrosine phosphatase 1B expressed in Escherichia coli BL21 (DE3) cells; summary of the method: as §1
T1 sequence (P18031 whole entry): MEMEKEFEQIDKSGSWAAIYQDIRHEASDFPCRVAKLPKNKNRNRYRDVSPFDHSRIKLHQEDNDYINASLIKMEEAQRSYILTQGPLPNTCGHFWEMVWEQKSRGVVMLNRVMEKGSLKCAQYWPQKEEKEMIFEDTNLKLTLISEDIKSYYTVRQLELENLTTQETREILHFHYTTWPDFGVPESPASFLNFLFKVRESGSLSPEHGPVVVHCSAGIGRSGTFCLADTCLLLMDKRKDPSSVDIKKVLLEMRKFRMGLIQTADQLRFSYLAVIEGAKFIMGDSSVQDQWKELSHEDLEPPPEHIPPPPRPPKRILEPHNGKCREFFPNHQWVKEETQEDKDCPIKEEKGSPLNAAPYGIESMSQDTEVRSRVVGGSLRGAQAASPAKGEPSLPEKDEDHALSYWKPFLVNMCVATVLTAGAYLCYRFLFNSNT

[3] = target: T1, Tyrosine-protein phosphatase non-receptor type 1; assay: Inhibitory potency against human Protein-tyrosine phosphatase 1B expressed in Escherichia coli BL21 (DE3) cells; summary of the method: as §1

Secreted effector protein, sequence (O68720 whole entry): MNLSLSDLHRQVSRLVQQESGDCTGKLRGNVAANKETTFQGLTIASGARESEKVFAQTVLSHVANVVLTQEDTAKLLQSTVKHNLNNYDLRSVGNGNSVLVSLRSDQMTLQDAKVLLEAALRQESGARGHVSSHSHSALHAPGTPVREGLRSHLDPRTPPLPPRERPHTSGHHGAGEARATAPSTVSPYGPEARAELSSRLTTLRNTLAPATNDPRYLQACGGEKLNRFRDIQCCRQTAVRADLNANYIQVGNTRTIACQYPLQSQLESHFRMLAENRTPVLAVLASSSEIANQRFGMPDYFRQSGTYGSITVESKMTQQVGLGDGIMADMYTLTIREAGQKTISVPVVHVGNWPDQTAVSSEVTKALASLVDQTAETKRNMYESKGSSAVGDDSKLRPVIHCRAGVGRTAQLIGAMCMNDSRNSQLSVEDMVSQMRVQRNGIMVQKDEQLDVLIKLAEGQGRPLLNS

Structure (SMILES)	IC50 [1]	IC50 [2]	Ki [3]
CC(C)C[C@H](NC(=O)[C@H](Cc1ccc(OC(F)(C(=O)O)C(=O)O)cc1)NC(=O)[C@H](CCC(=O)OCc1ccccc1)NC(=O)OCC1c2ccccc2-c2ccccc21)C(N)=O	2.9 µM	1.5 µM	
CC(C)C[C@H](NC(=O)[C@H](Cc1ccc(CC(=O)O)c(C(=O)O)c1)NC(=O)[C@H](CCC(=O)O)NC(=O)OCC1c2ccccc2-c2ccccc21)C(N)=O	> 800 µM	0.7 µM	
CC(C)C[C@H](NC(=O)[C@H](Cc1ccc(C(F)(F)C(=O)O)cc1)NC(=O)[C@H](CCC(=O)O)NC(=O)OCC1c2ccccc2-c2ccccc21)C(N)=O	> 800 µM	1.4 µM	
CC(C)C[C@H](NC(=O)[C@H](Cc1ccc(CC(=O)O)c(O)c1)NC(=O)[C@H](CCC(=O)O)NC(=O)OCC1c2ccccc2-c2ccccc21)C(N)=O	> 800 µM	4 µM	
CC(C)C[C@H](NC(=O)[C@H](Cc1ccc(C(F)(C(=O)O)C(=O)O)cc1)NC(=O)[C@H](CCC(=O)OCc1ccccc1)NC(=O)OCC1c2ccccc2-c2ccccc21)C(N)=O	3.1 µM	3.1 µM	
CC(C)C[C@H](NC(=O)[C@H](Cc1ccc(OC(C(=O)O)C(=O)O)cc1)NC(=O)[C@H](CCC(=O)O)NC(=O)OCC1c2ccccc2-c2ccccc21)C(N)=O	> 800 µM		29 µM
CC(C)C[C@H](NC(=O)[C@H](Cc1ccc(OCC(=O)O)c(C(=O)O)c1)NC(=O)[C@H](CCC(=O)OCc1ccccc1)NC(=O)OCC1c2ccccc2-c2ccccc21)C(N)=O	10.5 µM	8.3 µM	
CC(C)C[C@H](NC(=O)[C@H](Cc1ccc(OCC(=O)O)c(C(=O)O)c1)NC(=O)[C@H](CCC(=O)O)NC(=O)OCC1c2ccccc2-c2ccccc21)C(N)=O	> 100 µM	54.7 µM	
CC(C)C[C@H](NC(=O)[C@H](Cc1ccc(C(C(=O)O)C(=O)O)cc1)NC(=O)[C@H](CCC(=O)O)NC(=O)OCC1c2ccccc2-c2ccccc21)C(N)=O	> 800 µM	0.8 µM	
CC(C)C[C@H](NC(=O)[C@H](Cc1ccc(C(F)(C(=O)O)C(=O)O)cc1)NC(=O)[C@H](CCC(=O)O)NC(=O)OCC1c2ccccc2-c2ccccc21)C(N)=O	> 800 µM	0.7 µM	
CC(C)C[C@H](NC(=O)[C@H](Cc1ccc(OCC(=O)O)cc1)NC(=O)[C@H](CCC(=O)OCc1ccccc1)NC(=O)OCCc1ccccc1)C(N)=O	8 µM	58.2 µM	
CC(C)C[C@H](NC(=O)[C@H](Cc1ccc(OC(C(=O)O)C(=O)O)cc1)NC(=O)[C@H](CCC(=O)OCc1ccccc1)NC(=O)OCC1c2ccccc2-c2ccccc21)C(N)=O	82 µM	116 µM	
CC(C)C[C@H](NC(=O)[C@H](Cc1ccc(CC(=O)O)c(C(=O)O)c1)NC(=O)[C@H](CCC(=O)OCc1ccccc1)NC(=O)OCC1c2ccccc2-c2ccccc21)C(N)=O	142 µM	44 µM	
CC(C)C[C@H](NC(=O)[C@H](Cc1ccc(C(F)(F)P(=O)(O)O)cc1)NC(=O)[C@H](CCC(=O)OCc1ccccc1)NC(=O)OCC1c2ccccc2-c2ccccc21)C(N)=O (Fmoc-Glu(OBn)-[F2Pmp]-Leu-NH2)	5.2 µM	1.41 µM	
